Results as given in ChEMBL document CHEMBL1127647, “Synthesis and antiviral activities of 8-alkynyl-, 8-alkenyl-, and 8-alkyl-2'-deoxyadenosine analogues” (1994).
≈ marks a conversion by molar mass, not a printed value.

Experiments:
Type in all cases: functional
ESM = test: Minimum inhibitory concentration to reduce cytopathicity by 50% in morphology of human embryonic skin-muscle cells (ESM)
MDCK [1] = test: Minimum inhibitory concentration required for antiviral activity to reduce influenza B virus (Singapore) induced cytopathicity in Madin-Darby canine kidney cells (MDCK); settings: Canis lupus familiaris
Method in brief: (§1)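 Endpoint is the compound concentration that reduces virus-induced cytopathicity in the host cell monolayer by 50%.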

HEL [2] = test: Minimum inhibitory concentration to reduce cytopathicity by 50% in proliferation of human embryonic lung cells (HEL)
Method in brief: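 Host cell toxicity is read as the compound concentration that reduces HEL cell proliferation by 50%.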

MDCK [3] = test: Minimum inhibitory concentration required for antiviral activity to reduce Influenza A virus (Ishikawa) induced cytopathicity in Madin-Darby canine kidney cells (MDCK); settings: Canis lupus familiaris; method in brief: as §1
HEL [4] = test: Minimum inhibitory concentration required for antiviral activity to reduce TK Varicella Zoster virus (VZV) (07/1) induced cytopathicity in human embryonic lung cells (HEL)
HEL [5] = test: Minimum inhibitory concentration required for antiviral activity to reduce Cytomegalovirus (CMV) (Davis) induced cytopathicity in human embryonic lung cells (HEL); method in brief: as §1
[6] = system: Respiratory syncytial virus; test: Minimum inhibitory concentration required for antiviral activity to reduce Respiratory syncytial virus (RSV) (Long) induced cytopathicity in human carcinoma cells (HeLa); method in brief: as §1
Human alphaherpesvirus 1 = test: Minimum inhibitory concentration required for antiviral activity to reduce TK-HSV-1 (B2006) induced cytopathicity in human embryonic skin-muscle cells (ESM); method in brief: as §1
MDCK [7] = test: Minimum inhibitory concentration to reduce cytopathicity by 50% in morphology of Madin-Darby canine kidney cells (MDCK); settings: Canis lupus familiaris
[8] = system: Vesicular stomatitis virus; test: Minimum inhibitory concentration required for antiviral activity to reduce Vesicular stomatitis virus (VSV) induced cytopathicity in human embryonic skin-muscle cells (ESM); method in brief: as §1
Vaccinia virus = test: Minimum inhibitory concentration required for antiviral activity to reduce Vaccinia virus (VV) induced cytopathicity in human embryonic skin-muscle cells (ESM); settings: Orthopoxvirus vaccinia; method in brief: as §1
HEL [9] = test: Minimum inhibitory concentration required for antiviral activity to reduce Varicella Zoster virus (VZV) (Oka) induced cytopathicity in human embryonic lung cells (HEL)
HEL [10] = test: Minimum inhibitory concentration required for antiviral activity to reduce Cytomegalovirus (CMV) (AD-169) induced cytopathicity in human embryonic lung cells (HEL); method in brief: as §1
HeLa = test: Minimum inhibitory concentration to reduce cytopathicity by 50% in morphology of human carcinoma cells (HeLa)
Method in brief: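 Cytotoxicity endpoint is the minimum compound concentration that causes a microscopically detectable alteration of normal host cell morphology.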

| Structure (SMILES) | MIC (ESM) [µg/mL] | MIC (MDCK [1]) [µg/mL] | MIC (HEL [2]) [µg/mL] | MIC (MDCK [3]) [µg/mL] | MIC (HEL [4]) [µg/mL] | MIC (HEL [5]) [µg/mL] | MIC [6] [µg/mL] | MIC (Human alphaherpesvirus 1) [µg/mL] | MIC (MDCK [7]) [µg/mL] | MIC [8] [µg/mL] | MIC (Vaccinia virus) [µg/mL] | MIC (HEL [9]) [µg/mL] | MIC (HEL [10]) [µg/mL] | MIC (HeLa) [µg/mL] |
| --- | --- | --- | --- | --- | --- | --- | --- | --- | --- | --- | --- | --- | --- | --- |
| CCCCCc1nc2c(N)ncnc2n1[C@H]1C[C@H](O)[C@@H](CO)O1 | > 200 | > 100 | 30 (≈ 93.3 µM) | > 100 | 20 (≈ 62.2 µM) | 10 (≈ 31.1 µM) | > 100 | > 100 | 100 (≈ 311 µM) | 70 (≈ 218 µM) | 150 (≈ 467 µM) | 20 (≈ 62.2 µM) | 10 (≈ 31.1 µM) | 100 (≈ 311 µM) |
| CCC/C=C\c1nc2c(N)ncnc2n1[C@H]1C[C@H](O)[C@@H](CO)O1 | ≥ 200 | > 200 | 40 (≈ 125 µM) | > 200 | > 50 | > 50 | 100 (≈ 313 µM) | > 100 | > 200 | > 100 | > 100 | > 50 | > 50 | > 200 |
| CCc1nc2c(N)ncnc2n1[C@H]1C[C@H](O)[C@@H](CO)O1 | > 400 | > 200 | > 200 | > 200 | 55 (≈ 197 µM) | 70 (≈ 251 µM) | > 200 | 300 (≈ 1070 µM) | > 200 | > 400 | > 400 | > 100 | 70 (≈ 251 µM) | > 200 |
| NC(=O)c1ncn([C@@H]2O[C@H](CO)[C@@H](O)[C@H]2O)n1 [RIBAVIRIN] | > 400 | – | – | – | – | – | – | > 300 | – | > 400 | 70 (≈ 287 µM) | – | – | – |
| Nc1ncnc2c1ncn2[C@H]1C[C@H](O)[C@@H](CO)O1 [DEOXYADENOSINE] | > 400 | > 200 | – | > 200 | > 100 | > 100 | 20 (≈ 79.6 µM) | > 400 | > 200 | > 400 | > 400 | > 100 | > 100 | 200 (≈ 796 µM) |
| C/C=C\c1nc2c(N)ncnc2n1[C@H]1C[C@H](O)[C@@H](CO)O1 | ≥ 100 | > 200 | > 50 | > 200 | > 50 | > 50 | > 200 | > 100 | > 200 | > 100 | > 100 | > 50 | > 50 | > 200 |
| C#Cc1nc2c(N)ncnc2n1[C@H]1C[C@H](O)[C@@H](CO)O1 | 10 (≈ 36.3 µM) | > 20 | 2 (≈ 7.27 µM) | > 20 | 4 (≈ 14.5 µM) | 4 (≈ 14.5 µM) | > 4 | > 4 | 20 (≈ 72.7 µM) | > 4 | > 4 | 7 (≈ 25.4 µM) | 2 (≈ 7.27 µM) | 4 (≈ 14.5 µM) |
| CCCCCC#Cc1nc2c(N)ncnc2n1[C@H]1C[C@H](O)[C@@H](CO)O1 | > 200 | 100 (≈ 290 µM) | 6 (≈ 17.4 µM) | > 100 | 8 (≈ 23.2 µM) | 7 (≈ 20.3 µM) | 30 (≈ 86.9 µM) | > 100 | 100 (≈ 290 µM) | 20 (≈ 57.9 µM) | 7 (≈ 20.3 µM) | 15 (≈ 43.4 µM) | 2 (≈ 5.79 µM) | 100 (≈ 290 µM) |
